Rows were chosen to be rich in hits. Some 1.4% of all compounds tested hit in one or more screens of this group.
FXIIa inh – blocks human coagulation factor XIIa protease activity; 0.3% of 220,000 active; AID 800; purified FXIIa, Boc-QGR-AMC fluorogenic substrate, 2 h; P00748; inhibition, % at 5 µM; in the data active means inhibition above about 40%
thrombin 1536 – inhibitors of human thrombin. 0.26% of 220,000 active. P00734. alpha-thrombin, Boc-VPR-AMC fluorogenic substrate cleavage. inhibition, % at 5 µM;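 active means inhibition at or above 40%; inactive means inhibition below 40%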
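Material: Human alpha-thrombin protein | Buffer or medium: pH 7.5 Tris-saline with Tween 20 | Reagent: Boc-VPR-AMC substrate, 15 µM final | Schedule: Reaction at ambient temperature | Detection: AMC fluorescence at 355 nm excitation and 460 nm emission | Evaluation: Percent inhibition scaled between no-compound controls and no-enzyme blanks | Controls: no-compound enzyme wells and no-enzyme blanks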
Rce1 inh – blocks yeast Ras-converting enzyme; yeast membranes, quenched prenylated peptide cleavage fluorescence; Q03530; calls only; 0.27% of 290,000 active;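 active means fall in fluorescence gain of 50% or more versus controls, with final raw signal at or below 3038400; inconclusive means same 50% fall but final raw signal above 3038400; inactive means fall in fluorescence gain under 50%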
Target sequence (Q03530 whole entry, looked up): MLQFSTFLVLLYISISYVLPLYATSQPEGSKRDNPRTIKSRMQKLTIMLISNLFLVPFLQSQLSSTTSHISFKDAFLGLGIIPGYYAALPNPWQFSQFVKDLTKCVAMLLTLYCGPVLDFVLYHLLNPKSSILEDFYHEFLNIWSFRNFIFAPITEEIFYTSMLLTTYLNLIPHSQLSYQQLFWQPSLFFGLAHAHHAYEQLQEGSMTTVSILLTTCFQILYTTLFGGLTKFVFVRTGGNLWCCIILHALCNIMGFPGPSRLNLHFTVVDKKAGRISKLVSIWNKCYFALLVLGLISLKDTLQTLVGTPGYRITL
KLK5 inh – inhibitors of human kallikrein 5; recombinant hK5, fluorogenic AMC substrate cleavage; inhibition, % at 5 µM; Q9Y337; 0.59% of 210,000 active;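 active means inhibition of 40% or more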
Target sequence (Q9Y337 67-293 limits assumed): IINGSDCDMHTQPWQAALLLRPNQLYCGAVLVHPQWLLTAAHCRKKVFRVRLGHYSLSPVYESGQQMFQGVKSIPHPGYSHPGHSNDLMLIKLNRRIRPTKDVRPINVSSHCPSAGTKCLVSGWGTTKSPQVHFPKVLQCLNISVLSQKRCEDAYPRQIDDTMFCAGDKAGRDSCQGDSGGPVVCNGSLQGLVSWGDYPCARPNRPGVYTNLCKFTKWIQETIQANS
Fh CTSL1 inh – counter-screen for PFM18AAP inhibitors: inhibitors of F. hepatica cathepsin L1; recombinant F. hepatica cathepsin L1, Z-Leu-Arg-MCA fluorescence; inhibition, % at 5.96 µM; 0.49% of 300,000 active; AID 1906;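 active means inhibition above the mean of all tested compounds plus 3 SD, set per screening campaign, cut at about 17% in these data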
FXIa inh 1536 – inhibitors of human coagulation factor XIa; purified FXIa, Boc-Glu-Ala-Arg-AMC fluorogenic substrate; inhibition, % at 5 µM; 0.14% of 220,000 active; AID 798;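 active means inhibition of at least 40%; inactive means inhibition below 40%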;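 further: fluorescence of freed AMC excited at 355 nm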
Large screens that a line does not name were inactive; ! = not active in a repeat.

O=C(O)c1ccc(N=Cc2c(O)n(Cc3ccc(F)cc3)c(=O)[nH]c2=O)cc1	FXIIa inh 41
C[C@]12CCC(=O)C=C1CC[C@@H]1C2[C@H](O)C[C@]2(C)C(=O)CCC12 (some centres not stated)	none (no result: FXIIa inh, thrombin 1536, KLK5 inh, FXIa inh 1536)
CCC(CO)NC(=O)C1C=C2c3cccc4[nH]cc(c34)CC2N(C)C1 (configuration not stated)	Rce1 inh inconclusive
CN(C)CCNC(=O)c1cccn(Cc2cccc(C(F)(F)F)c2)c1=O	Rce1 inh active
O=P(C(c1c[nH]c2ccccc12)N1CCOCC1)(N1CCOCC1)N1CCOCC1 (configuration not stated)	KLK5 inh 43
CN(C(=O)Oc1cccc2cccnc12)c1ccccc1	FXIIa inh 44
COc1cc2c(cc1/C=C/[N+](=O)[O-])OCO2	KLK5 inh 40, FXIa inh 1536 42 (no result: Fh CTSL1 inh)
c1ccc(CCn2nnnc2CN2CCC(n3nnc4ccccc43)CC2)cc1	none (no result: Rce1 inh)
CC(=O)C1C2c3ccccc3OC1(C)N=c1s/c(=C/c3cn(C)nc3C)c(=O)n12 (configuration not stated)	Fh CTSL1 inh 34
CC(C)c1ccccc1OCC(=O)N1CCCN(C)CC1	Fh CTSL1 inh 18 (no result: FXIIa inh, thrombin 1536, KLK5 inh, FXIa inh 1536)
Cc1nn(-c2ccccc2)c(Cl)c1C1C(C#N)=C(N)Oc2c1c(=O)oc1ccccc21 (configuration not stated)	none
CC(C)C[C@H]1C(=O)N2CCC[C@H]2[C@]2(O)O[C@](NC(=O)[C@@H]3C=C4c5cccc6[nH]cc(c56)C[C@H]4N(C)C3)(C(C)C)C(=O)N12	Fh CTSL1 inh 34 (no result: FXIIa inh, thrombin 1536, Rce1 inh, KLK5 inh, FXIa inh 1536)
CCOC(=O)c1c(-c2ccc(OC)cc2)oc2ccc(OC(=O)N(C)C)cc12	Rce1 inh active
Cc1ccc2c(c1)C1CN(C)CCC1N2C(=O)c1cn(-c2ccccc2)nc1-c1ccccc1 (configuration not stated)	thrombin 1536 80
CC(=NCCCn1ccnc1)c1c(O)n(C2CCCCC2)c(=O)[nH]c1=O	none
CCN(CC)C(=O)c1ccc(NC(=O)COc2ccccc2F)cc1	none
Cc1ccc(C2C(S(C)(=O)=O)=C(O)C(=O)N2c2ccccc2)cc1 (configuration not stated) (tested in a mixture with another compound)	KLK5 inh 44
CC1(CCl)CN1S(=O)(=O)c1ccccc1 (configuration not stated)	Fh CTSL1 inh 28
CNC(=O)c1cccn(Cc2cccc(C(F)(F)F)c2)c1=O	none
O=C1C(=O)c2ccccc2-c2ccccc21	Fh CTSL1 inh 110 (no result: FXIIa inh)
N#Cc1c(Cl)nc(Cl)c2c1CCN(Cc1ccccc1)C2	Rce1 inh active
CC(=NCCO)c1c(O)n(C2CCCCC2)c(=O)[nH]c1=O	none
C=CC[N+]1(C)CC[C@]23c4c5ccc(O)c4O[C@H]2C(=O)CC[C@@]3(O)[C@H]1C5 (some centres not stated)	Rce1 inh active (no result: FXIIa inh, thrombin 1536, KLK5 inh, FXIa inh 1536)
CC1CCCN(CC(=O)N2CCCc3ccccc32)C1 (configuration not stated)	KLK5 inh 87
Cc1nc2ccccc2n1C1CCN(Cc2nnnn2CCc2ccccc2)CC1	FXIIa inh 43
CC(N)Cc1cn(Cc2ccccc2)c2ccccc12 (configuration not stated)	none (no result: FXIIa inh, thrombin 1536, KLK5 inh, FXIa inh 1536)
CC1CCCCN1CC(O)c1c[nH]c2ccccc12 (configuration not stated)	none (no result: FXIIa inh, thrombin 1536, KLK5 inh, FXIa inh 1536)
[Cl][Pt+2][Cl].[NH-]C1CCCCC1[NH-] (configuration not stated)	Fh CTSL1 inh 40 (no result: FXIIa inh, thrombin 1536, Rce1 inh, KLK5 inh, FXIa inh 1536)
OCC#CC[N+]1(CC#Cc2ccccc2)CCOCC1	KLK5 inh 78 (no result: Rce1 inh)
OC12Oc3ccccc3C=C1N1CCC2CC1 (configuration not stated)	none
Cc1cc(OCC(=O)N2CCC(C(=O)O)(c3ccccc3)CC2)c2c(C)c(C)c(=O)oc2c1	Fh CTSL1 inh 18 (no result: FXIIa inh, thrombin 1536, KLK5 inh, FXIa inh 1536)
CN1CCN(c2ccc([N+](=O)[O-])c(Sc3nncn3C)c2)CC1	Rce1 inh active
CNc1ccc2nc3ccccc3[n+](C)c2c1	none (no result: FXIIa inh, thrombin 1536, KLK5 inh, FXIa inh 1536)
Cc1ccc2c(c1)N(C(C)C(=O)N1CCC3(CC1)OCCO3)C(=O)CO2 (configuration not stated)	none (no result: FXIIa inh, thrombin 1536, KLK5 inh, FXIa inh 1536)
COC(=O)C1=C(c2ccccc2)C[C@@H]2CC[C@H]1N2C(=O)NCc1cccc2ccccc12	none (no result: FXIIa inh, thrombin 1536, KLK5 inh, FXIa inh 1536)
CN1CCN(c2ccc([N+](=O)[O-])c(Sc3ccccn3)c2)CC1	none
Cc1cccc(OP(=O)(Nc2ccc(F)cc2)Oc2cccc(C)c2)c1	none (no result: KLK5 inh)
COC(=O)C1C2c3ccccc3C(c3ccccc32)C1C(=O)OC (configuration not stated)	none
CC[C@@H](CO)NC(=O)[C@@H]1C=C2c3cccc4c3c(cn4C)C[C@H]2N(C)C1	Rce1 inh inconclusive, Fh CTSL1 inh 17!
COC(=O)c1cccc(NC(=O)N2C[C@H]3C[C@@H](C2)c2cccc(=O)n2C3)c1	none (no result: FXIIa inh, thrombin 1536, KLK5 inh, FXIa inh 1536)
CC1=NN=C(c2ccc(N)cc2)c2cc3c(cc2C1)OCO3	Fh CTSL1 inh 39 (no result: FXIIa inh, thrombin 1536, Rce1 inh, KLK5 inh, FXIa inh 1536)
CN1CC(C#N)C2(O)c3ccccc3CCC2C1 (configuration not stated)	none (no result: FXIIa inh, thrombin 1536, KLK5 inh, FXIa inh 1536)
Cc1ccc2c(c1)C1CN(C)CCC1N2C(=O)c1cccnc1Cl (configuration not stated)	none
O=C(Nc1ccccc1)N1CC2CC(C1)c1cccc(=O)n1C2 (configuration not stated)	none
Cc1oc2ccc(OC(=O)N(C)C)cc2c1C(=O)OC(C)C	none
Cc1c(OC(=O)N(C)C)ccc2c1O/C(=C\c1ccco1)C2=O	none (no result: FXIIa inh, thrombin 1536, KLK5 inh, Fh CTSL1 inh, FXIa inh 1536)
CCC(COC(=O)NC)NC(=O)Oc1ccccc1 (configuration not stated)	none
CN1CCN(c2ccc([N+](=O)[O-])c3no[n+]([O-])c23)CC1	Fh CTSL1 inh 18
Cc1nn(CC(=O)N2CCC3(CC2)OCCO3)c(=O)c2cc3ccccc3n12	none (no result: FXIIa inh, thrombin 1536, KLK5 inh, FXIa inh 1536)
COc1c(C)cc(C(=O)C2CCCN(Cc3ccccn3)C2)cc1C (configuration not stated)	none
C[n+]1c2ccccc2nc2ccc(NCCO)cc21	Fh CTSL1 inh 38 (no result: FXIIa inh, thrombin 1536, KLK5 inh, FXIa inh 1536)
CC[C@]12C=CCN3CCC4(c5cc(Br)c(OC)cc5N(C)C4[C@@](O)(C(=O)OC)[C@@H]1OC(C)=O)C32 (some centres not stated)	KLK5 inh 43
COC(=O)C1C2c3ccccc3OC1(C)N=c1s/c(=C/c3cnn(C)c3)c(=O)n12 (configuration not stated)	none
CN(C)C(=O)Oc1noc2cc(Cl)ccc12	Fh CTSL1 inh 43
c1ccc(CN2CCN(Cc3ccc4ccccc4c3)CC2)cc1	none (no result: FXIIa inh, thrombin 1536, KLK5 inh, FXIa inh 1536)
CCC(=O)c1c(O)n(C2CCCCCC2)c(=O)[nH]c1=O	KLK5 inh 46
CCOc1ccccc1C1SCC(=O)Nc2c1c(=O)[nH]n2C(CC)CC (configuration not stated)	none

Bioassay records: PubChem BioAssay, several laboratories
